Source: ChEMBL document CHEMBL3351809, “New potent antibacterials against Gram-positive multiresistant pathogens: effects of side chain modification and chirality in linezolid-like 1,2,4-oxadiazoles” (Bioorg Med Chem, 2014)
≈ marks a conversion by molar mass, not a printed value.

Experiments:
Staphylococcus aureus [1] = experiment: Antibacterial activity against Staphylococcus aureus ATCC 29213 by broth microdilution method; assay type: functional
[2] = Antibacterial activity against Staphylococcus aureus Mu50 ATCC 700699 by broth microdilution method; assay type: functional, Staphylococcus aureus subsp. aureus Mu50
Staphylococcus aureus [3] = experiment: Antibacterial activity against methicillin-resistant Staphylococcus aureus MRSA M923 by broth microdilution method; assay type: functional
Staphylococcus aureus [4] = experiment: Antibacterial activity against methicillin-resistant Staphylococcus aureus MRSA 433 by broth microdilution method; assay type: functional
Staphylococcus aureus [5] = experiment: Antibacterial activity against methicillin-resistant Staphylococcus aureus MRSA F511 by broth microdilution method; assay type: functional
HepG2 [6] = experiment: Cytotoxicity against human HepG2 cells at 25 to 100 ug/ml after 48 hrs by presto-blue staining-based assay; assay type: cell-based; conditions: hepg2, 48 h
How it was run: (§1)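 HepG2 cells were grown in DMEM with 10% heat-inactivated FBS, 2 mM L-glutamine and penicillin/streptomycin. They were seeded at 40,000 cells/cm² on collagen-coated wells and treated two days later with enantiomers at 25–100 µg/ml (in DMSO) for 48 h. PrestoBlue resazurin was read after 1 h at 37 °C as absorbance at 570 nm against 600 nm. Data are mean ± SEM of 3 experiments in triplicate; Student's t test.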

HepG2 [7] = experiment: Cytotoxicity against human HepG2 cells at 100 ug/ml after 48 hrs by presto-blue staining-based assay; assay type: cell-based; conditions: hepg2, 48 h; how it was run: as §1
Staphylococcus aureus [8] = experiment: Antibacterial activity against linezolid-sensitive methicillin-resistant Staphylococcus aureus by broth microdilution method; assay type: functional
[9] = tested on: Staphylococcus epidermidis; experiment: Antibacterial activity against linezolid-resistant methicillin-resistant Staphylococcus epidermidis by broth microdilution method; assay type: functional
HepG2 [10] = experiment: Cytotoxicity against human HepG2 cells at 25 ug/ml after 48 hrs by presto-blue staining-based assay; assay type: cell-based; conditions: hepg2, 48 h; how it was run: as §1
HepG2 [11] = experiment: Cytotoxicity against human HepG2 cells at 50 to 100 ug/ml after 48 hrs by presto-blue staining-based assay; assay type: cell-based; conditions: hepg2, 48 h; how it was run: as §1

SMILES | MIC (Staphylococcus aureus [1]) [µg/mL] | MIC [2] [µg/mL] | MIC (Staphylococcus aureus [3]) [µg/mL] | MIC (Staphylococcus aureus [4]) [µg/mL] | MIC (Staphylococcus aureus [5]) [µg/mL] | Activity (HepG2 [6]) | Activity (HepG2 [7]) [%] | MIC (Staphylococcus aureus [8]) [µg/mL] | MIC [9] [µg/mL] | Activity (HepG2 [10]) | Activity (HepG2 [11])
C=C1CN(c2ccc(-c3nc(C)no3)cc2)C(=O)O1 | > 50 | > 50 | > 50 | > 50 | > 50 | – | – | – | – | – | –
CNC(=S)NC[C@H]1CN(c2ccc(-c3nc(C)no3)c(F)c2)C(=O)O1 | – | – | – | – | – | Toxic | – | – | – | – | –
CC(=O)NC[C@H]1CN(c2ccc(N3CCOCC3)c(F)c2)C(=O)O1 [LINEZOLID] | – | – | 3.12 (≈ 9.26 µM) | – | 3.12 (≈ 9.26 µM) | – | 20 | – | – | – | –
Cc1noc(-c2ccc(N3CC(CNC(N)=S)OC3=O)cc2)n1 (racemic) | > 50 | > 50 | > 50 | > 50 | 50 (≈ 150 µM) | – | – | – | – | – | –
Cc1noc(-c2ccc(N3CC(Cn4ccnn4)OC3=O)cc2F)n1 (racemic) | 25 (≈ 72.6 µM) | 1.6 (≈ 4.65 µM) | 25 (≈ 72.6 µM) | 6.25 (≈ 18.2 µM) | 12.5 (≈ 36.3 µM) | – | – | – | – | – | –
CNC(=S)NCC1CN(c2ccc(-c3nc(C)no3)cc2)C(=O)O1 (racemic) | 6.25 (≈ 18 µM) | 1.6 (≈ 4.61 µM) | 6.25 (≈ 18 µM) | 3.12 (≈ 9 µM) | 6.25 (≈ 18 µM) | – | – | – | – | – | –
CNC(=S)NC[C@H]1CN(c2ccc(-c3nc(C)no3)cc2)C(=O)O1 | – | – | – | – | – | – | – | 0.5 (≈ 1.44 µM) | 8 (≈ 23 µM) | Toxic | Non-toxic
Cc1noc(-c2ccc(N3CC(CN=C=S)OC3=O)cc2)n1 (racemic) | > 50 | > 50 | > 50 | > 50 | 50 (≈ 158 µM) | – | – | – | – | – | –
Cc1noc(-c2ccc(N3CC(CNC(N)=S)OC3=O)cc2F)n1 (racemic) | > 50 | > 50 | > 50 | > 50 | > 50 | – | – | – | – | – | –
Cc1noc(-c2ccc(N3CC(CN=C=S)OC3=O)cc2F)n1 (racemic) | > 50 | > 50 | > 50 | > 50 | > 50 | – | – | – | – | – | –
CNC(=S)NC[C@@H]1CN(c2ccc(-c3nc(C)no3)c(F)c2)C(=O)O1 | – | – | – | – | – | Toxic | – | – | – | – | –
CNC(=S)NCC1CN(c2ccc(-c3nc(C)no3)c(F)c2)C(=O)O1 (racemic) | 6.25 (≈ 17.1 µM) | 1.6 (≈ 4.38 µM) | 6.25 (≈ 17.1 µM) | 3.12 (≈ 8.55 µM) | 6.25 (≈ 17.1 µM) | – | – | – | – | – | –
Cc1noc(-c2ccc(N3CC(Cn4ccnn4)OC3=O)cc2)n1 (racemic) | 25 (≈ 76.6 µM) | 3.12 (≈ 9.58 µM) | 25 (≈ 76.6 µM) | 12.5 (≈ 38.3 µM) | 12.5 (≈ 38.3 µM) | – | – | – | – | – | –
C=C1CN(c2ccc(-c3nc(C)no3)c(F)c2)C(=O)O1 | > 50 | > 50 | > 50 | > 50 | > 50 | – | – | – | – | – | –
